Measured values taken from ChEMBL document CHEMBL3352113, “Cytoprotective pyridinol antioxidants as potential therapeutic agents for neurodegenerative and mitochondrial diseases” (Bioorg Med Chem, 2014).
Active and inactive are the calls of the source. The calls are words filed in the database; no cut-off is given here.

Key:
Lymphocyte [1] = assay: Inhibition of oxidative stress-induced mitochondrial membrane depolarization in diethyl maleate-treated human lymphocytes obtained from FRDA patient assessed as cells with intact mitochondrial membrane potential at 250 nM pretreated for 16 hrs using TMRM by FACS analysis (reference value: 95%); format: functional; set-up: scale not given: the % may be the effect or the level left
Lymphocyte [2] = assay: Cytoprotective activity in human lymphocytes obtained from Leigh's syndrome patient assessed as viable cells at 0.5 uM after 16 hrs by trypan blue exclusion assay; format: functional; conditions: read-out: Activity
In short: (§1)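 Lymphocytes from FRDA or Leigh's syndrome patients, grown in RPMI-1640 with 15% fetal calf serum and 2 mM glutamine, kept in log phase. Test agents at 0.1, 0.5 and 2.5 µM; diethyl maleate (DEM) added to deplete glutathione and induce oxidative stress. Viability expressed relative to untreated cells (100%). Values are mean ± SD/SEM as tabulated.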

Lymphocyte [3] = assay: Increase in ATP production in CoQ10-deficient lymphocytes (unknown origin) assessed as cellular ATP level at 5 uM after 48 hrs using luciferin-luciferase reaction by bioluminescence assay relative to control; format: functional
In short: (§2)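 CoQ10-deficient lymphocyte line GM17932 grown in glucose-free RPMI 1640 with 25 mM galactose, 2 mM glutamine and 10% dialyzed FBS, forcing oxidative phosphorylation. Incubated with compounds at 5, 10 or 25 µM for 48 h. Total intracellular ATP measured by luciferin–luciferase reaction, expressed as % of untreated control.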

Lymphocyte [4] = assay: Inhibition of lipid peroxidation in diethyl maleate-treated human lymphocytes obtained from FRDA patient at 100 to 250 nM after 16 hrs using C11-BODIPY581/591 by FACS analysis; format: functional, cell-based
In short: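 FRDA lymphocytes depleted of glutathione with DEM, probed with C11-BODIPY581/591. Green (oxidized) fluorescence read by flow cytometry at 490/510 nm. Median mean fluorescence taken relative to untreated control and converted to % lipid peroxidation scavenging; mean ± SEM, n = 3.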

Lymphocyte [5] = assay: Cytoprotective activity in human lymphocytes obtained from Leigh's syndrome patient assessed as viable cells at 2.5 uM after 16 hrs by trypan blue exclusion assay; format: functional; conditions: read-out: Activity; in short: as §1
Lymphocyte [6] = assay: Inhibition of oxidative stress-induced mitochondrial membrane depolarization in diethyl maleate-treated human lymphocytes obtained from FRDA patient assessed as cells with intact mitochondrial membrane potential at 100 nM pretreated for 16 hrs using TMRM by FACS analysis (reference value: 95%); format: functional; set-up: scale not given: the % may be the effect or the level left
Lymphocyte [7] = assay: Cytoprotective activity in human lymphocytes obtained from Leigh's syndrome patient assessed as viable cells at 0.1 uM after 16 hrs by trypan blue exclusion assay; format: functional; conditions: read-out: Activity; in short: as §1
Bos taurus [8] = organism: Bos taurus; assay: Inhibition of bovine heart mitochondrial NADH oxidase complex I/III/IV assessed as remaining activity by spectrophotometry relative to untreated control
Lymphocyte [9] = assay: Inhibition of oxidative stress-induced mitochondrial membrane depolarization in diethyl maleate-treated human lymphocytes obtained from FRDA patient assessed as cells with intact mitochondrial membrane potential at 500 nM pretreated for 16 hrs using TMRM by FACS analysis (reference value: 95%); format: functional; set-up: scale not given: the % may be the effect or the level left
Lymphocyte [10] = assay: Inhibition of ROS generation in diethyl maleate-treated human lymphocytes obtained from FRDA patient compound pretreated at 100 to 500 nM for 16 hrs using DCFH-DA by FACS analysis; format: functional, cell-based
In short: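 FRDA lymphocytes pretreated with compounds at 100, 250 and 500 nM for 16 h, then given DEM for 80 min to raise ROS. Stained with DCFH-DA for 15 min, then DCF fluorescence read by flow cytometry. Reported as % ROS scavenging; mean ± SEM of three experiments run in duplicate.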

Lymphocyte [11] = assay: Cytoprotective activity in human lymphocytes obtained from FRDA patient assessed as viable cells at 0.5 uM after 16 hrs by trypan blue exclusion assay; format: functional; conditions: read-out: Activity; in short: as §1
Lymphocyte [12] = assay: Increase in ATP production in CoQ10-deficient lymphocytes (unknown origin) assessed as cellular ATP level at 25 uM after 48 hrs using luciferin-luciferase reaction by bioluminescence assay relative to control; format: functional; in short: as §2
Bos taurus [13] = organism: Bos taurus; assay: Inhibition of bovine heart mitochondrial NADH oxidase complex I/III/IV assessed as remaining activity at 5 uM by spectrophotometry relative to untreated control
Bos taurus [14] = organism: Bos taurus; assay: Inhibition of bovine heart mitochondrial NADH oxidase complex I/III/IV assessed as remaining activity at 1 uM by spectrophotometry relative to untreated control
Lymphocyte [15] = assay: Cytoprotective activity in human lymphocytes obtained from FRDA patient assessed as viable cells after 16 hrs by trypan blue exclusion assay; format: functional, cell-based; in short: as §1
Lymphocyte [16] = assay: Cytoprotective activity in human lymphocytes obtained from Leigh's syndrome patient assessed as viable cells after 16 hrs by trypan blue exclusion assay; format: functional, cell-based; in short: as §1
Bos taurus [17] = organism: Bos taurus; assay: Inhibition of bovine heart mitochondrial NADH oxidase complex I/III/IV assessed as remaining activity at 10 uM by spectrophotometry relative to untreated control
[18] = Metabolic stability in bovine liver microsomes at 25 uM after 30 mins by reverse phase HPLC analysis; format: ADME, Bos taurus; conditions: cattle, read-out: Stability
In short: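 Compounds incubated 30 min with activated bovine liver microsomes. Remaining parent compound quantified by reversed-phase HPLC and expressed as % recovered; mean ± SD.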

Lymphocyte [19] = assay: Cytoprotective activity in human lymphocytes obtained from FRDA patient assessed as viable cells at 0.1 uM after 16 hrs by trypan blue exclusion assay; format: functional; conditions: read-out: Activity; in short: as §1
Lymphocyte [20] = assay: Increase in ATP production in CoQ10-deficient lymphocytes (unknown origin) assessed as cellular ATP level at 10 uM after 48 hrs using luciferin-luciferase reaction by bioluminescence assay relative to control; format: functional; in short: as §2
Lymphocyte [21] = assay: Cytoprotective activity in human lymphocytes obtained from FRDA patient assessed as viable cells at 2.5 uM after 16 hrs by trypan blue exclusion assay; format: functional; conditions: read-out: Activity; in short: as §1
Lymphocyte [22] = assay: Inhibition of oxidative stress-induced mitochondrial membrane depolarization in diethyl maleate-treated human lymphocytes obtained from FRDA patient assessed as cells with intact mitochondrial membrane potential pretreated for 16 hrs using TMRM by FACS analysis; format: functional, cell-based

SMILES | Activity (Lymphocyte [1]) | viability at 0.5 µM (Lymphocyte [2]) | Activity (Lymphocyte [3]) | inhibition (Lymphocyte [4]) | viability at 2.5 µM (Lymphocyte [5]) | Activity (Lymphocyte [6]) | viability at 0.1 µM (Lymphocyte [7]) | inhibition (Bos taurus [8]) | Activity (Lymphocyte [9]) | inhibition (Lymphocyte [10]) | viability at 0.5 µM (Lymphocyte [11]) | Activity (Lymphocyte [12]) | Activity (Bos taurus [13]) | Activity (Bos taurus [14]) | Activity (Lymphocyte [15]) | Activity (Lymphocyte [16]) | Activity (Bos taurus [17]) | remaining at 0.5 h, 25 µM [18] | viability at 0.1 µM (Lymphocyte [19]) | Activity (Lymphocyte [20]) | other results
CCCCCCCCCCCCCCCCCCCc1nc(N(C)C)c(C)c(C)c1O | 44% | 7% | 102% | inactive | 66% | 24% | 4% | Dose-dependent effect | 65% | inactive | 38% | 99% | 88% | 93% | Dose-dependent effect | Dose-dependent effect | 85% | 50% | 17% | 102% | viability at 2.5 µM (Lymphocyte [21]): 76%
CCCCCCCCCCc1c(C)c(N(C)C)nc(C)c1O | 78% | 87% | 87% | Active | 86% | 60% | 19% | Dose-dependent effect | 89% | Active | 84% | 2% | 35% | 49% | Dose-dependent effect | Dose-dependent effect | 8% | 70% | 34% | 40% | inhibition (Lymphocyte [22]): Dose-dependent effect; viability at 2.5 µM (Lymphocyte [21]): 86%
CCCCCCCCCCCCCCCCc1nc(N2CCC2)c(C)c(C)c1O | 68% | 82% | 92% | Active | 81% | 54% | 13% | Dose-dependent effect | 85% | Active | 70% | 38% | 94% | 93% | Dose-dependent effect | Dose-dependent effect | 95% | 95% | 54% | 70% | viability at 2.5 µM (Lymphocyte [21]): 87%
CCCCCCCCCCCCCCCCCCCc1c(C)c(N(C)C)nc(C)c1O | 42% | 8% | 106% | inactive | 87% | 23% | 8% | Dose-dependent effect | 64% | inactive | 50% | 86% | 83% | 98% | Dose-dependent effect | Dose-dependent effect | 81% | 50% | 20% | 103% | viability at 2.5 µM (Lymphocyte [21]): 87%
CCCCCCCCCCCCCCCCc1c(C)c(N2CCC2)nc(C)c1O | 72% | 95% | 98% | Active | 92% | 55% | 18% | Dose-dependent effect | 89% | Active | 79% | 50% | 89% | 95% | Dose-dependent effect | Dose-dependent effect | 79% | 95% | 58% | 76% | viability at 2.5 µM (Lymphocyte [21]): 92%
